The full list was thinned out, with hits kept by preference.
L major viab = inhibitors of Leishmania major promastigote growth; Leishmania major promastigotes, resazurin fluorescence viability; inhibition, % at 10 µM; 9% of 200,000 active; in the data active = inhibition above about 50%;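 also: promastigotes grown with compound for 44 hours at 28 °C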
DTT redox prof = compounds producing H2O2 with reducing agent – biochemical, NIH compound library profiling, artefact control for MLSCN library redox annotation, primary screen; DTT-dependent redox cycling H2O2, phenol red/HRP absorbance; 100% = 100 µM peroxide control, 0% = buffer; activation, % at 10 µM; AID 878; 0.03% of 200,000 active;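 active = activation of at least 50% relative to the plate's high and low controls in the primary single-dose screen; inactive = activation below 50%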;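 also: compound incubated with DTT at 0.8 mM final as the reducing agent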
MPTP inh = inhibitors of mitochondrial permeability transition pore; inhibition, % at 10 µM; 1.4% of 360,000 active; isolated mouse mitochondria, Ca2+ swelling absorbance, 30 min; AID 602449;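 active = inhibition of 50% or more, scaled per plate between neutral and stimulator controls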;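 also: 0% = DMSO wells given calcium and 100% = 1 mM EGTA wells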
T cruzi repl = T. cruzi replication inhibition; T. cruzi beta-gal in NIH3T3, luminescence, 90 h; 1.4% of 300,000 active; inhibition, % (concentration not given with the values);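 active = mean inhibition across valid replicates above about 55%, limit read from the data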;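 also: signal also drops with host cell toxicity which is not excluded here; 0% = plate median of DMSO wells and 100% = zero luminescence signal; higher percent means less beta-gal luminescence so fewer parasites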
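Assay system: NIH/3T3 fibroblasts plus reporter T. cruzi. Amount: NIH/3T3 cells, 5,000 per well. Buffer or medium: DMEM, 2% fetal bovine serum. Doses: compound pinned at 50 nL/well, DMSO. Schedule: ≥90 h infection period, 3 h prior cell attachment. Signal: luminescent β-galactosidase signal after 60 min lysis. Read-out: parasite load inhibition, %.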
Hep lipid drop = modulators of hepatic lipid droplet formation; inhibition, % at 6.5 µM; AML12 mouse hepatocytes, oleate lipid droplets, BODIPY imaging; 0.4% of 240,000 active; AID 1656;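 active = lipid droplet intensity inhibited by at least 50%, with more than 500 cells counted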
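Assay system: AML12 mouse liver cells | Compound: 6.5 µM single-point dosing | Schedule: Overnight exposure | Technique: Fluorescence imaging, 20x objective, two fields per well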
Numbers without * were called inactive; . = no result given.

SMILES | L major viab | DTT redox prof | MPTP inh | T cruzi repl | Hep lipid drop
CCC(C)NC(=O)Cn1ccc2cc(S(=O)(=O)N3CCCCCC3)ccc21 (stereo unspecified) | . | . | -2 | -7 | 7
O=C(OCCN1C(=O)c2cccc3c(N4CCOCC4)ccc(c23)C1=O)c1ccccc1Cl | 86* | 0 | 2 | 13 | 10
CCOc1cc(/C=N/NC(=O)COc2ccc(Cl)cc2)ccc1OS(=O)(=O)c1ccccc1 | 96* | 1 | 16 | 40 | -27
Cc1ccc(NC(=S)NNc2ncc(C(F)(F)F)cc2Cl)c(C)c1 | -2 | 1 | 13 | -19 | -12
COc1ccc(NC(=S)NNC(=O)COc2ccc(Cl)cc2Cl)cc1 | 0 | 0 | 4 | -9 | 20
CC(=O)c1cccc(NC(=O)c2cccc(NC(=O)c3ccco3)c2)c1 | . | . | 0 | 3 | 14
O=C(c1cccs1)N1CCN(c2ncc(Br)cn2)CC1 | . | . | 1 | -10 | -14
O=C(COC(=O)C1CCN(C(=O)c2ccc(Cl)cc2)CC1)Nc1ccccc1F | . | . | 0 | . | .
Cc1cc(F)ccc1N1CCC(N2CCN(C(C)C)C(CCO)C2)CC1 (stereo unspecified) | 98* | 0 | 2 | 18 | 5
CCN(CC)c1ccc(/C=C(/C#N)c2nc3ccccc3[nH]2)c(OC(C)C)c1 | 98* | -3 | 39 | 39 | .
O=S(=O)(c1cccc2ccccc12)N1CCC2CC1c1cc(Cl)ccc12 (stereo unspecified) | . | . | 3 | . | .
O=C(Nc1nc(-c2ccc(Cl)cc2Cl)cs1)c1ccc(OCC2CCCO2)cc1 (stereo unspecified) | 12 | 0 | 4 | 32 | 77*
CC(=O)Nc1nc(-c2ccc([N+](=O)[O-])cc2)cs1 | -8 | 0 | 0 | 4 | 0
COc1ccc(NC(=S)NCc2ccc(F)cc2)cc1 | . | . | 0 | 4 | -3
CN(C)CCNC(=O)/C(=C/c1ccc(-c2ccc(Cl)cc2Cl)o1)NC(=O)c1ccccc1 | 100* | 0 | 1 | 32 | 9
CN1CCN(C(=O)Nc2ccc3c(c2)N(C)C(=O)c2ccccc2S3)CC1 | 98* | 0 | 1 | 24 | -9
Cc1cc(C)cc(Nc2nc3c(S(=O)(=O)c4ccccc4)nnn3c3ccccc23)c1 | 50 | 0 | 4 | . | 4
Cc1ccc(C(=O)OC(C)CN2C(C)CCCC2C)cc1 (stereo unspecified) | . | . | 1 | 19 | 8
O=C1NCCSC1c1ccccc1 (stereo unspecified) | . | . | 1 | -15 | .
Cc1ccc(O)c(Cc2cc(C)cc(Cc3cc(C)ccc3O)c2O)c1 | . | . | 6 | . | .
FC(F)(F)c1cnc(Sc2ncn[nH]2)c(Cl)c1 | -2 | -2 | 0 | -7 | -13
Cc1ccc(C2=NN(S(C)(=O)=O)C(c3cccs3)C2)cc1 (stereo unspecified) | 4 | -8 | -8 | -8 | .
O=C(Cc1ccc([N+](=O)[O-])cc1)N1CCCCCC1 | -7 | 0 | -1 | -24 | -1
Cc1ccc(NS(=O)(=O)c2ccc(NC(=O)c3ccccc3C(=O)O)cc2)c(C)c1 | . | . | 3 | 64* | .
CCOc1cccc(C(=O)NC(c2ccccc2)C(C)C)c1 (stereo unspecified) | 57* | 1 | 1 | -5 | 4
SMILES | L major viab | DTT redox prof | MPTP inh | T cruzi repl | Hep lipid drop
COC(=O)Cn1ncc(N2C3CC(CC(C)(C)C3)C2C)c(Cl)c1=O (stereo unspecified) | 81* | . | 0 | 5 | 13
O=[N+]([O-])c1cc(/C=N/O)ccc1Sc1ccccc1 | 78* | 0 | 1 | -8 | -3
COc1ccc(/C=N/N2CCOCC2)cc1COc1ccc(Cl)cc1 | 87* | 0 | -1 | -3 | 4
NC(=O)C1CCN(Cc2nc3cc(C(F)(F)F)ccc3c(=O)[nH]2)CC1 | . | . | 2 | -6 | -1
O=C(Nc1ccc2c(c1)OCO2)C1CCN(Cc2cnn(-c3ccccc3)c2-n2cccc2)CC1 | 98* | 0 | -1 | 44 | -7
CN1/C(=C\C(=O)C[n+]2ccc3ccccc3c2)C(C)(C)c2ccccc21 | 100* | 0 | 1 | 61* | -18
O=C(Nc1ccc(Cl)c(Cl)c1)c1ccc(Cl)c(Cl)c1 | . | . | 23 | 20 | -6
CCN(CCNC(=O)C1CCN(S(C)(=O)=O)CC1)c1ccccc1 | 0 | 3 | -1 | -8 | 19
CC(C)c1ccc(NC(=O)NC2CCN(CC(=O)Nc3cccc4ccccc34)CC2)cc1 | 58* | 0 | 1 | 56* | 27
CCOC(=O)C1CCN(C(=O)c2c(C)oc3c2C(=O)c2ccccc2C3=O)CC1 | 100* | 0 | -2 | 48 | -26
C[n+]1c2n(c3ccccc31)N=C(c1ccc(-c3ccccc3)cc1)CS2 | 100* | 0 | 1 | 60* | -33
O=C(C1CCCN(S(=O)(=O)Cc2ccccc2)C1)N1CCc2ccccc21 (stereo unspecified) | 73* | 0 | 0 | 1 | 7
Cc1c(C(C)(C)C)c(C=S)n2ccccc12 | 63* | -2 | 3 | 35 | -8
COC(=O)Cn1ncc(N(C)Cc2ccccc2)c(Cl)c1=O | . | . | 0 | -2 | -3
O=C(NCCNC(=O)c1ccc(-c2ccc(Cl)c(Cl)c2)o1)c1cnccn1 | . | . | 0 | 35 | 16
CCc1nc2c(OCC3CCCCC3)cccn2c1N(C)C(=O)c1ccc(C)cc1 | . | . | 3 | . | .
Cc1oc2c(CN3CCCC3)c(O)ccc2c(=O)c1-c1ccc(Cl)cc1 | 97* | 0 | -11 | -8 | .
CC(NC(=O)C1CCN(C(=O)Nc2ccccc2)CC1)c1ccc(Cl)cc1 (stereo unspecified) | . | . | -3 | . | .
COCC1CCN(C(=O)CC2C(=O)NCCN2Cc2cccc(Oc3ccccc3)c2)CC1 (stereo unspecified) | . | . | -2 | -6 | -1
O=C1CC(c2ccccc2)=Nc2ccccc2N1 | 0 | 0 | 3 | -13 | 1
O=[N+]([O-])c1ccc(S(=O)(=O)Nc2ccc(-c3ccc(N4CCCC4)nn3)cc2)cc1 | . | . | 1 | 55* | .
CNc1cc(C(F)(F)F)nc(-c2ccccn2)n1 | -6 | 2 | -3 | -20 | 8
Cc1c(C#N)c(N=CN(C)C)c(C(=O)c2ccc(Br)cc2)n1-c1ccc(Cl)cc1 | 100* | 0 | -1 | 57* | 6
CCC(C(=O)NCc1ccco1)N(C(=O)CNS(=O)(=O)c1ccccc1)c1ccccc1C (stereo unspecified) | 19 | 0 | 0 | 9 | -6
COc1cccc(C2CC(c3cccs3)=NN2C(=S)Nc2ccccc2)c1OC (stereo unspecified) | 65* | 3 | -5 | 40 | .
O=C(Nc1nnc(-c2cccs2)s1)c1cccc(F)c1 | 0 | 1 | -1 | . | 3
CCO[C@@H]1OC(C(=O)O)=C[C@H](c2cn(C(C)=O)c3ccccc23)[C@H]1CCCO | . | . | -3 | -14 | .
CC(C(=O)Nc1nccs1)c1ccc([N+](=O)[O-])cc1 (stereo unspecified) | 27 | -1 | 2 | -7 | 23

From PubChem BioAssay
